Kir21 inh: inhibitors of mouse Kir2.1 inward-rectifier potassium channel; P35561; HEK293-Kir2.1, FluxOR thallium flux fluorescence; hits give low values; B-score at 10 µM; 310,000 tested, 0.85% active; AID 1672;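 active = fluorescence ratio B-score at or below minus 3 SD of library scores, with starting-brightness B-score within 2 SD, cut at about -4.2 in these data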;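 also: channel flux triggered by added potassium and thallium sulfate stimulus; B-score of peak minus minimum fluorescence over baseline after thallium stimulus; more negative B-score means stronger Kir2.1 block with less thallium influx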
RGS4 act: potentiators or activators of RGS4; 310,000 tested, 0.92% active; HEK293 M3R/inducible RGS4, carbachol calcium flux Fluo4; hits give low values; B-score at 10 µM; AID 463111;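 active = B-score of the integrated calcium signal more than 4 SD below the library mean, with starting fluorescence not abnormally high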;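 also: negative B-score means reduced calcium response which marks RGS4 activation or potentiation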
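Assay system: HEK293 FlpIn-TREx cells, stable M3R, doxycycline-inducible RGS4 / Probe or stimulus: carbachol, ECmax concentration / Times: overnight RGS4 induction, 30 min dye load 37 °C, 20 min compound RT / Signal: kinetic calcium fluorescence imaging with Fluo4-AM dye, 2 µM / Measure: Agonist-evoked peak-minus-minimum fluorescence over baseline, integrated ratio, B score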
MrgX1 ag: human MrgX1 receptor agonism, primary screen; MrgX1-HEK293 cells, Fluo-4 calcium fluorescence, agonist mode; hits give high values; B-score at 10 µM; 310,000 tested, 0.44% active; AID 588627;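 active = calcium response B-score plate-corrected fluorescence ratio at least 3 library SD, with starting fluorescence B-score inside 5 SD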
Target sequence (Q96LB2 whole entry, looked up): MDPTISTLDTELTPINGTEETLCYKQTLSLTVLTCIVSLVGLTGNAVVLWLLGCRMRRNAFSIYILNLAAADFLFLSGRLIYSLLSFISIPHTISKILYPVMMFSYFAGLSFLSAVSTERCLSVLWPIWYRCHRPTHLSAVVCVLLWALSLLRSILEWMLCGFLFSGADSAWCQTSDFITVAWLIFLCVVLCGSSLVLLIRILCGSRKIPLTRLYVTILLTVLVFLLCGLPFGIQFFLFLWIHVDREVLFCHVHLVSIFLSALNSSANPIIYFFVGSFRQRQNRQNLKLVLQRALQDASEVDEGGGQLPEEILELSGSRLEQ
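Test system: HEK293 cells stably expressing human MrgX1 receptor; amount: 15,000 cells per well; doses: compound delivered in addition one of three; times: overnight plating before 1 h dye loading; detection: Fluo-4 NW calcium-flux fluorescence, kinetic read; read-out basis: B-scored fluorescence response ratio; controls: positive and negative controls per plate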
RGS4 block: inhibitors of human RGS4; AID 463165; P49798; 310,000 tested, 0.45% active; B-score at 10 µM; HEK293 M3R/RGS4 inducible, Fluo-4 calcium flux; hits give high values; triggered by carbachol at its EC20;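 active = B-score, a plate-corrected calcium signal, over three deviations above library mean, with baseline fluorescence within five deviations of library mean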;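 also: RGS4 expression induced by doxycycline in cells with stable M3 receptor; B-score is computed from the integrated fluorescence ratio over baseline after carbachol; higher B-score means a larger calcium signal and so more RGS4 inhibition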
Target sequence (P49798 whole entry, looked up): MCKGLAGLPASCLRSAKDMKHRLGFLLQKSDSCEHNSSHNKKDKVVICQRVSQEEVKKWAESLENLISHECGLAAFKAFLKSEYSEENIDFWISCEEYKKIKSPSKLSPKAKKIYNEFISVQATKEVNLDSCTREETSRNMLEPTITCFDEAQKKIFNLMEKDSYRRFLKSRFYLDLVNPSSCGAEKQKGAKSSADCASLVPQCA
MrgX1 allo act: allosterically activates human MrgX1 receptor signaling | MrgX1-HEK293, Fluo-4 calcium flux, FDSS; hits give high values | AID 588675 | B-score at 10 µM | 310,000 tested, 0.63% active | Q96LB2;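 active = plate-corrected calcium response at least 3 library SD above typical, normal starting fluorescence, not activating the receptor alone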;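 also: compound read alongside a low EC10 to EC30 dose of BAM8-22 agonist; peak minus trough fluorescence over baseline measured at the second addition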
MrgX1 antagonist: antagonists of human MrgX1 receptor | Q96LB2 | MRGX1-HEK293 calcium flux, Fluo-4, BAM8-22 antagonism; hits give low values | B-score at 10 µM | 310,000 tested, 1.3% active;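 active = calcium-response B-score plate-corrected more than 3 library SD below zero, starting fluorescence within 5 deviations, no agonist response on first addition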;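 also: peak minus trough fluorescence over baseline after final BAM8-22 challenge near maximal dose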
MrgX1 antag conf: reconfirmed antagonist of human MrgX1 receptor signaling. MrgX1-HEK293, BAM8-22 calcium flux, Fluo-4; hits give low values. shares compounds with MrgX1 antagonist. remaining BAM8-22 calcium response % of control (hits give low values), % at 10 µM. 2,300 tested, 19% active;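 active = remaining agonist calcium response no higher than 100% minus 3 SD of agonist-only control wells, with starting fluorescence near control levels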;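 also: agonist BAM8-22 given at a near maximal EC90 to ECmax level; peak minus minimum fluorescence divided by baseline after agonist addition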
HEK293 Ca flux: activity in parental HEK293 cells lacking MrgX1. shares compounds with MrgX1 antagonist. Fluo-4 calcium fluorescence, FDSS. fluorescence ratio F(max-min)/F0 at 10 µM. 4,000 tested, 2% active. AID 624111;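 active = duplicate-averaged calcium fluorescence ratio at least three times the standard deviation of buffer wells, a nonspecific response in parental cells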
HEK293 Ca counter: MrgX1 allosteric activator counter-screen hit in parental HEK293 cells | 4,000 tested, 0.4% active | fluorescence ratio F(max-min)/F0 at 10 µM | AID 624114 | shares compounds with MrgX1 antagonist | parental HEK293 calcium flux, Fluo-4 fluorescence ratio; hits give high values;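 active = calcium fluorescence ratio, averaged over duplicates, at least 3 SD of the buffer-well ratio, meaning a nonspecific response in receptor-free cells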;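 also: untransfected parental HEK293 lacking MrgX1 used as counterscreen for MrgX1 allosteric activators; fluorescence change taken during the second addition on a kinetic imager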
HEK293 Ca cntr2: activity in parental HEK293 cells lacking MrgX1 receptor; shares compounds with MrgX1 antagonist; Fluo-4 calcium fluorescence (FDSS); hits give high values; fluorescence ratio F(max-min)/F0 at 10 µM; 4,000 tested, 8.7% active;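 active = calcium fluorescence ratio at least three times the spread of buffer wells, meaning a non-specific response in parental cells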
Each line names hits and unclear results; the compound was inactive in the other large screens (follow-up assays come after a bar, where shown). Most compounds without a hit are left out; they make up all but 4.1% or so of the library.

COc1ccccc1NS(=O)(=O)c1cc(NC(=O)C(C)(C)C)ccc1N1CCOCC1	MrgX1 antagonist -4.6 | MrgX1 antag conf 82% | HEK293 Ca flux inactive | HEK293 Ca counter inactive | HEK293 Ca cntr2 inactive
Cc1c(C(=O)Nc2ccc3c(c2)OCO3)sc2ncn(CC(=O)N3CC(C)CC(C)C3)c(=O)c12 (centres undefined)	MrgX1 antagonist -6.48 | MrgX1 antag conf 83.3% | HEK293 Ca flux inactive | HEK293 Ca counter inactive | HEK293 Ca cntr2 inactive
O=C(NCc1ccco1)c1cc(-c2ccccc2)nc2ccccc12	MrgX1 antagonist -5.3 | MrgX1 antag conf inactive | HEK293 Ca flux inactive | HEK293 Ca counter inactive | HEK293 Ca cntr2 inactive
O=C(NC1CCCCC1)C(=S)N1CCOCC1	MrgX1 antagonist -5.4 | MrgX1 antag conf inactive | HEK293 Ca flux inactive | HEK293 Ca counter inactive | HEK293 Ca cntr2 inactive
Nc1ccc(Sc2nc3ccccc3[nH]2)cc1	none
CCOc1ccc2nc(NC(=O)CSc3nnc(-c4ccncc4)n3CC3CCCO3)sc2c1 (centres undefined)	none
Cc1ccc(C(C(=O)NC2CCCCC2)N2CCCC2)cc1 (centres undefined)	none
O=[N+]([O-])c1cc2c(c(CSc3nnc4ccccn34)c1)OCOC2	none
O=C(Nc1cccc(OC(=O)c2ccco2)c1)c1ccco1	none
FC(F)(F)c1cccc(NC(=S)NCc2ccccc2)c1	MrgX1 antagonist -5.4 | MrgX1 antag conf inactive | HEK293 Ca flux inactive | HEK293 Ca counter inactive | HEK293 Ca cntr2 58
CCOC(=O)C1CCN(Cc2cccc(Oc3ccc(Cl)cc3)c2)CC1	none
CCC(C)NC(=O)C1c2ccccc2C(=O)N1Cc1ccccc1OC (centres undefined)	none
NC(CC(=O)O)c1cccc(OCc2ccccc2)c1 (centres undefined)	MrgX1 antagonist -5.4 (no result: Kir21 inh, RGS4 act, RGS4 block) | MrgX1 antag conf 75% | HEK293 Ca flux inactive | HEK293 Ca counter inactive | HEK293 Ca cntr2 inactive
O=C(OCn1nnc2ccccc2c1=O)C1CCCCC1	MrgX1 antagonist -10 | MrgX1 antag conf inactive | HEK293 Ca flux inactive | HEK293 Ca counter inactive | HEK293 Ca cntr2 inactive
O=C1CCCC(=O)N1c1ccc(N2CCN(c3ccccc3)CC2)c([N+](=O)[O-])c1	none
Cn1cc(S(=O)(=O)N2CCCC2)cc1C(=O)N1CCN(c2ccccc2)CC1	MrgX1 antagonist -7.65 | MrgX1 antag conf 83.5% | HEK293 Ca flux inactive | HEK293 Ca counter inactive | HEK293 Ca cntr2 inactive
COc1ccc(CN2C(=O)c3ccccc3C(/C=N\OCc3ccc(F)cc3)C2=O)cc1 (centres undefined)	none
CC(C)(C)NC(=S)Nc1cccc(C(F)(F)F)c1	MrgX1 antagonist -5.2 | MrgX1 antag conf inactive | HEK293 Ca flux inactive | HEK293 Ca counter inactive | HEK293 Ca cntr2 inactive
CCN1CCc2c(C#N)c(N3CCCCC3)nc(NCc3ccccc3)c2C1	none
CCCCN1CC[C@H]2C=CC[C@@H](C(=O)NCCc3ccccc3)[C@H]2C1=O	MrgX1 antagonist -6.1 | MrgX1 antag conf inactive | HEK293 Ca flux inactive | HEK293 Ca counter inactive | HEK293 Ca cntr2 inactive
COc1ccc(NC(=O)CCn2c(=S)[nH]c3ccccc3c2=O)cc1OC	none
Cc1ccc(C)c(NC(=O)CN(C)C(=O)c2cccc(S(=O)(=O)N(C)C)c2)c1	MrgX1 antagonist -4.9 | MrgX1 antag conf 84% | HEK293 Ca flux inactive | HEK293 Ca counter inactive | HEK293 Ca cntr2 inactive

Screening results deposited in PubChem BioAssay by Johns Hopkins Ion Channel Center.
